Where two headings read alike, the source gives them in different places.
Legend:
LPETG and GGG substrates = conditions: cited from earlier work
M. mazei Connectase = assay: Time course of the Connectase reaction with one primary substrate; format: biochemical; conditions: 0.9 µM M. mazei Connectase, 3.7 µM Ub-(5)KDPGA(10), 37 °C
Summary of the method: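 M. mazei Connectase-His6 incubated with His6-Ub-(5)KDPGA(10) primary substrate only, no secondary substrate. Buffer: 50 mM acetate/MES/Hepes, 150 mM NaCl, 50 mM KCl, 5 mM TCEP, pH 7.0. Time points were stopped with 2% SDS and run on Coomassie-stained 12% gels.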

[1] = tested on: ubiquitin ligation substrates (Ub-(5)KDPGA(15)/PGA(15)-Ub; Ub-[…]/GGG-Ub); format: biochemical
[2] = tested on: Ub-(5)KDPGA(15) and PGA(15)-Ub substrates; assay: Reaction rates of M. mazei Connectase at different temperatures; format: biochemical
Summary of the method: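 His6-Ub-(5)KDPGA(15) and PGA(15)-Ub-His6, each 6.25 µM, incubated with M. mazei Connectase-His6 at 400× lower concentration, at 25 °C, 37 °C or 50 °C. Buffer: 50 mM acetate/MES/Hepes, 150 mM NaCl, 50 mM KCl, 5 mM TCEP, pH 7.0. Time points were stopped with 2% SDS and run on Coomassie-stained 12% gels. Bands were quantified to give rates.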

B1: SrtA: S. aureus Sortase A without membrane anchor, reference ligase (protein)
chain: MRGSHHHHHHGSQAKPQIPKDKSKVAGYIEIPDADIKEPVYPGPATPEQLNRGVSFAEENESLDDQNISIAGHTFIDRPNYQFTNLKAAKKGSMVYFKVGNETRKYKMTSIRDVKPTDVEVLDEQKGKDKQLTLITCDDYNEKTGVWEKRKIFVATEVK
- kcat Ligation/kcat Hydrolysis (LPETG and GGG substrates): ≈ 3.3

B2: Ub-(5)KDPGA(10): C. subterraneum ubiquitin fused C-terminally to M. mazei MtrA residues 148 to 167 (protein)
chain: MHHHHHHGSMKIKIVPAVGGGSPLELEVAPNATVGAVRTKVCAMKKLPPDTTRLTYKGRALKDTETLESLGVADGDKFVLITRTVGGRELASKDPGAFDADPLVVEI
- fraction of substrate modified (conjugate with Connectase) at any time (M. mazei Connectase): ~7%

B3: M. mazei Connectase: sequence-specific protein ligase, monomeric homolog of 20S proteasome subunits from Methanosarcina mazei (protein)
chain: MTLVIAFIGKNGAVMAGDMREITFEGEKPDREKLEKELYSGSIVTDEEMQKKAEEFGVKITVADCKEKVSERNGVLVGEVSSAEGGVVKKRRLYASAGNFAIAELINTEMTLTSQGKGSNFIAFGNEFTKQVANKCFKDNWTKKSNLQDAVKILILCMETVARKTASVSKQFMIVQTASNADVLKVVEKDRNC
modifications: left off: Strep, C-terminal, kept
- ligase activity of Connectase relative to optimized SrtA5* ([1]; 100 µM substrates each, Connectase 50 °C, Sortase 37 °C): > 40 x
- ligation yield ([1]; protein-protein ligation of two ubiquitin molecules, equimolar substrates): ~50%
- temperature of maximum activity [2]: 50 °C

B4: SrtA5*: evolved SrtA pentamutant with significantly increased activity (protein)
chain: MQAKPQIPKDKSKVAGYIEIPDADIKEPVYPGPATREQLNRGVSFAEENESLDDQNISIAGHTFIDRPNYQFTNLKAAKKGSMVYFKVGNETRKYKMTSIRNVKPTAVEVLDEQKGKDKQLTLITCDDYNEETGVWETRKIFVATEVKLEHHHHHH
- Km (LPETG and GGG substrates; read-out: KM GGG): 4700 µM
- Km (LPETG and GGG substrates; read-out: KM LPETG): 170 µM
- ligase activity of SrtA5* compared with SrtA ([1]; Ub-GGSLPETGGG and GGG-Ub substrates, 37 °C): ~100 x
